In ChEMBL document CHEMBL3792331, “Identification and synthesis of potent and selective pyridyl-isoxazole based agonists of sphingosine-1-phosphate 1 (S1P1)” (Bioorg Med Chem Lett, 2016):
pEC50, pIC50: −log10 of the molar value.

Assays:
[1] = Selectivity index, ratio of EC50 for agonist activity at human S1P3 receptor expressed in EDG3-Ga15-bla HEK293T cell membranes to EC50 for agonist activity at human S1P1 receptor expressed in CHO cell membranes; format: cell-based
Method in brief: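 S1P3/S1P1 ratio of GTPγ[35S] EC50s. Membranes from EDG3-Ga15-bla HEK293T (S1P3) or S1P1/CHO cells, […], 0.2 nM final [35S]GTP. HEPES pH 7.5 buffer with MgCl2, NaCl, EGTA, DTT, GDP, BSA and saponin. 45 min at room temperature, filtration read-out. Each EC50 taken at 50% of the compound's own Ymax.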

Rattus norvegicus [2] = experiment: Reduction in circulating lymphocytes in Lewis rat at 1 mg/kg, po after 4 hrs; format: functional
Method in brief: (§1)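 Healthy Lewis rats dosed orally with test article as solution or suspension in vehicle, or vehicle alone. Blood drawn at 4 h and 24 h. Circulating lymphocyte percentage measured by hematology analyzer, expressed as reduction versus the vehicle group. Group average, n = 3–4.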

Plasma = experiment: Ratio of plasma concentration Lewis rat at 1 mg/kg, po after 4 hrs to plasma concentration Lewis rat at 1 mg/kg, po after 24 hrs; format: ADME, organism-based; settings: in vivo
Method in brief: (§2)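 Lewis rats given 1.0 mg/kg orally as solution or suspension in vehicle. Plasma drug concentration measured in blood drawn at 4 h and 24 h; 4 h/24 h ratio taken from these values.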

[3] = target: Sphingosine 1-phosphate receptor 1 (Homo sapiens, UniProt P21453); experiment: Agonist activity at human S1P1 receptor expressed in CHO cell membranes assessed as stimulation of [35S]GTPgamma binding incubated for 45 mins by liquid scintillation counting method
Method in brief: (§3)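 Membranes from S1P1/CHO cells (S1P1) or EDG3-Ga15-bla HEK293T cells (S1P3), final protein […], with 3-fold compound dilutions. Buffer: 20 mM HEPES pH 7.5, 10 mM MgCl2, 150 mM NaCl, 1 mM EGTA, 1 mM DTT, GDP, 0.1% fatty acid free BSA, saponin. [35S]GTP 0.2 nM final. Room temperature, 45 min. Filtered, washed with water, dried 60 °C. EC50 taken at 50% of each compound's Ymax.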

[4] = target: Sphingosine 1-phosphate receptor 3 (Homo sapiens, UniProt Q99500); experiment: Agonist activity at human S1P3 receptor expressed in EDG3-Ga15-bla HEK293T cell membranes assessed as stimulation of [35S]GTPgamma binding incubated for 45 mins by liquid scintillation counting method; parameters: species or system HEK-293T; method in brief: as §3
[5] = Plasma concentration Lewis rat at 1 mg/kg, po after 4 hrs; format: ADME, organism-based; method in brief: as §2
Rattus norvegicus [6] = experiment: Reduction in circulating lymphocytes in Lewis rat at 1 mg/kg, po after 24 hrs; format: functional; method in brief: as §1
[7] = Plasma concentration Lewis rat at 1 mg/kg, po after 24 hrs; format: ADME, organism-based; method in brief: as §2
Rattus norvegicus [8] = experiment: Reduction in circulating lymphocytes in Lewis rat at 0.3 mg/kg, po after 24 hrs; format: functional; method in brief: as §1
CHO [9] = experiment: Selectivity index, ratio of EC50 for agonist activity at human S1P4 receptor to EC50 for agonist activity at human S1P1 receptor expressed in CHO cell membranes; format: cell-based
CHO [10] = experiment: Selectivity index, ratio of EC50 for agonist activity at human S1P5 receptor to EC50 for agonist activity at human S1P1 receptor expressed in CHO cell membranes; format: cell-based
[11] = Protein binding in human plasma; format: ADME, cell-free; settings: read-out: PPB (converted)
[12] = Protein binding in mouse plasma; format: ADME, cell-free; settings: read-out: PPB (converted)
[13] = Protein binding in rat plasma; format: ADME, cell-free; settings: read-out: PPB (converted)
[14] = Protein binding in dog plasma; format: ADME, cell-free, Canis lupus familiaris; settings: read-out: PPB (converted)
[15] = Protein binding in monkey plasma; format: ADME, cell-free, Macaca mulatta; settings: rhesus monkey, read-out: PPB (converted)
Salmonella typhimurium = experiment: Mutagenicity in Salmonella typhimurium; format: toxicity, organism-based; settings: salmonella enterica subsp. enterica serovar typhimurium
hERG (KCNH2) [16] = target: T1, hERG (KCNH2) (Homo sapiens, UniProt Q12809); experiment: Inhibition of human ERG at 10 uM by patch clamp assay
hERG (KCNH2) [17] = target: T1, hERG (KCNH2); experiment: Inhibition of human ERG at 30 uM by patch clamp assay
Homo sapiens [18] = species on record: Homo sapiens; experiment: Inhibition of sodium channel (unknown origin) at 10 uM under 1 and 4 Hz condition by patch clamp assay
Homo sapiens [19] = species on record: Homo sapiens; experiment: Inhibition of potassium channel (unknown origin) at 10 uM by patch clamp assay
Cytochrome P450 1A2 = target: T2, Cytochrome P450 1A2 (Homo sapiens, UniProt P05177); experiment: Inhibition of CYP1A2 (unknown origin); format: ADME
T2 sequence (P05177 whole entry): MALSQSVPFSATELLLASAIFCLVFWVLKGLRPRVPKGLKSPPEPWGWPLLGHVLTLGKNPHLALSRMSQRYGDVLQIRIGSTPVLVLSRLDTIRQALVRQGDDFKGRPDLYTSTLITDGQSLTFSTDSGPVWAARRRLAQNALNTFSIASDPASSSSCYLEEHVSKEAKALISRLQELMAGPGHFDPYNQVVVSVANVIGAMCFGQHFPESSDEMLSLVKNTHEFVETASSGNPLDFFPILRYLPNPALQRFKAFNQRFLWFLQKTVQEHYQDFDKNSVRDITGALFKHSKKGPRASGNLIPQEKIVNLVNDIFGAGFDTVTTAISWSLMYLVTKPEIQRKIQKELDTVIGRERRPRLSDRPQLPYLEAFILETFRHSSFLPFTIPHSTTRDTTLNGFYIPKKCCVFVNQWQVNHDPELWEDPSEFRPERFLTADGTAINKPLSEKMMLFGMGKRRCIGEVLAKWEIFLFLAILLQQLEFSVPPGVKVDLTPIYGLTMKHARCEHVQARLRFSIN

Cytochrome P450 2B6 = target: T3, Cytochrome P450 2B6 (Homo sapiens, UniProt P20813); experiment: Inhibition of CYP2B6 (unknown origin); format: ADME
T3 sequence (P20813 whole entry): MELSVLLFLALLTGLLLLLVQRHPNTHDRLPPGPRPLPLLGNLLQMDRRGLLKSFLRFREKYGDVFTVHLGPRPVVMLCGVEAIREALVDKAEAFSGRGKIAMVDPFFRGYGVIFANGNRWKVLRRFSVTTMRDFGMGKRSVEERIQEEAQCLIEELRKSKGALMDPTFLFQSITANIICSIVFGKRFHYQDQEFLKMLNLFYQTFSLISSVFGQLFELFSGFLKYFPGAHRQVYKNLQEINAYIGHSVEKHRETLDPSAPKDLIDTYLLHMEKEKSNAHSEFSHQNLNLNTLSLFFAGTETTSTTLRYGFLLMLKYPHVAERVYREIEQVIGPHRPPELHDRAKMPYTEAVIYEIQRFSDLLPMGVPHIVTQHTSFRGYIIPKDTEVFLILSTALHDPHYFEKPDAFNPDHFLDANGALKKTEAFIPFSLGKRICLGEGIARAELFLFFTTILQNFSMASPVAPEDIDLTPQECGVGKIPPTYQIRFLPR

Cytochrome P450 2C8 = target: T4, Cytochrome P450 2C8 (Homo sapiens, UniProt P10632); experiment: Inhibition of CYP2C8 (unknown origin); format: ADME
T4 sequence (P10632 whole entry): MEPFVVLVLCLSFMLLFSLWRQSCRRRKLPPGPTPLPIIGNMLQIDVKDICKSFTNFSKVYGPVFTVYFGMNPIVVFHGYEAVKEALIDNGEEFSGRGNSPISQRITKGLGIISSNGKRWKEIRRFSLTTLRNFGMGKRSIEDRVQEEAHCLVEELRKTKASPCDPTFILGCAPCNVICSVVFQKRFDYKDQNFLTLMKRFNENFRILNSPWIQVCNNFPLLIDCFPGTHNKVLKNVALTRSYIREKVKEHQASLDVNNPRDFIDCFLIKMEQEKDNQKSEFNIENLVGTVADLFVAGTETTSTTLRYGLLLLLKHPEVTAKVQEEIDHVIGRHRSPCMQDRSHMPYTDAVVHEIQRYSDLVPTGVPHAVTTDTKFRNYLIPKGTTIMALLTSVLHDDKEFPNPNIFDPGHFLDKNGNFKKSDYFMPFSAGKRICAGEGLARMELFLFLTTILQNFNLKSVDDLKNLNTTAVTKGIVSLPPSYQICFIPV

Cytochrome P450 2C9 = Cytochrome P450 2C9 (Homo sapiens, UniProt P11712); experiment: Inhibition of CYP2C9 (unknown origin); format: ADME
Cytochrome P450 2C19 = Cytochrome P450 2C19 (Homo sapiens, UniProt P33261); experiment: Inhibition of CYP2C19 (unknown origin); format: ADME
Cytochrome P450 2D6 = Cytochrome P450 2D6 (Homo sapiens, UniProt P10635); experiment: Inhibition of CYP2D6 (unknown origin); format: ADME
Cytochrome P450 3A4 = Cytochrome P450 3A4 (Homo sapiens, UniProt P08684); experiment: Inhibition of CYP3A4 (unknown origin); format: ADME
Cytochrome P450 3A4, sequence (P08684 whole entry): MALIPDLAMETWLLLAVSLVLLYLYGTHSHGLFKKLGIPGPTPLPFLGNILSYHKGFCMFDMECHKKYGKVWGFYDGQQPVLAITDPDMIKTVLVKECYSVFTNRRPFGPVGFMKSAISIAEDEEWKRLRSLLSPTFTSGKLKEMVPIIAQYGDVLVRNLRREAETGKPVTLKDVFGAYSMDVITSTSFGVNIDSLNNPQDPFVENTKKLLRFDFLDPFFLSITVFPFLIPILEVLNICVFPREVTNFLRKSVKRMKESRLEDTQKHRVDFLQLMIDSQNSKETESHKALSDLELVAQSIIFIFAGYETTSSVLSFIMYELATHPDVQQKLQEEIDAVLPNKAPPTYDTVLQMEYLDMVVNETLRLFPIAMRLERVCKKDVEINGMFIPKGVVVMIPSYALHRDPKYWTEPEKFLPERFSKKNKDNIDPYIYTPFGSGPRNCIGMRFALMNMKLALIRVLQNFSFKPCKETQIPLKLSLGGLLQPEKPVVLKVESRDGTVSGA

T1 sequence (Q12809 whole entry): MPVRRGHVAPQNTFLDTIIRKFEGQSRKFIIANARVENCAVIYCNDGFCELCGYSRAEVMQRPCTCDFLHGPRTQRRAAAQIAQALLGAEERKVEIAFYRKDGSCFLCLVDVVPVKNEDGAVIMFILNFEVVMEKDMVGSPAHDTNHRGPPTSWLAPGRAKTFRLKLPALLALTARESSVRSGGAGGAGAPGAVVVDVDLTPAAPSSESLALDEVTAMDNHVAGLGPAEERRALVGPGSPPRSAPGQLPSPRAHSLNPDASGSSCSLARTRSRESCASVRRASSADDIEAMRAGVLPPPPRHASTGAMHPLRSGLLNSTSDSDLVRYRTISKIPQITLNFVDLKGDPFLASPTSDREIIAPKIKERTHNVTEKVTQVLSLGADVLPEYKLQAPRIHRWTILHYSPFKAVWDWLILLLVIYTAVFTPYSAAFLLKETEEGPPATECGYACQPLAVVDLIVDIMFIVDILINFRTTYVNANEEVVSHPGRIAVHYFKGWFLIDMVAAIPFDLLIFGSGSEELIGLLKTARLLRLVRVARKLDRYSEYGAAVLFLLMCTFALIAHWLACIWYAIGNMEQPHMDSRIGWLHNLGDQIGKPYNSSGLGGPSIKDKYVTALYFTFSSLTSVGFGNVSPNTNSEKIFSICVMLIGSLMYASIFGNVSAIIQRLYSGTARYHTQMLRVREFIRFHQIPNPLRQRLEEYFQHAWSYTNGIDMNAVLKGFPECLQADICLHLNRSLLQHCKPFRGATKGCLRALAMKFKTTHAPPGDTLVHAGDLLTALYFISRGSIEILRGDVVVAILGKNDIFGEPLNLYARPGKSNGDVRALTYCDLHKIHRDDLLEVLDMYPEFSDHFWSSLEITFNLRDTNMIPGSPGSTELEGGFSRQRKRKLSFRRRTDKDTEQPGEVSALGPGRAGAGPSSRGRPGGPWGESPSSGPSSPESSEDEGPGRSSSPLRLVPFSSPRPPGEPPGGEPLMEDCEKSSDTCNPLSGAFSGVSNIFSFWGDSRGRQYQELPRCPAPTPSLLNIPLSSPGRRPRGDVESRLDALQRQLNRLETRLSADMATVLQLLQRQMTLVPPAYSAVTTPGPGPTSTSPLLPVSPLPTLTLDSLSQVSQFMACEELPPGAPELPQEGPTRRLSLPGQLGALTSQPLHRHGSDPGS
Sphingosine 1-phosphate receptor 1, sequence (P21453 whole entry): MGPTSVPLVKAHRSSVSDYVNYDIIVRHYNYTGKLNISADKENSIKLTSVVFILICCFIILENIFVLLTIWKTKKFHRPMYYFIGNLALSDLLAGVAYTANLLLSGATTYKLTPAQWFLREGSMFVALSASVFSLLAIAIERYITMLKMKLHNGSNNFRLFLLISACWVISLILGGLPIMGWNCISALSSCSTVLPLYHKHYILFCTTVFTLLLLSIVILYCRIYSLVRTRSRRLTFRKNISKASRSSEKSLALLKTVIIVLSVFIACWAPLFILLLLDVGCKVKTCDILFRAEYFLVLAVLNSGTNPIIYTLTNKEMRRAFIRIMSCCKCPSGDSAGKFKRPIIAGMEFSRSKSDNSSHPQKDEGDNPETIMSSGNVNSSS
Cytochrome P450 2C9, sequence (P11712 whole entry): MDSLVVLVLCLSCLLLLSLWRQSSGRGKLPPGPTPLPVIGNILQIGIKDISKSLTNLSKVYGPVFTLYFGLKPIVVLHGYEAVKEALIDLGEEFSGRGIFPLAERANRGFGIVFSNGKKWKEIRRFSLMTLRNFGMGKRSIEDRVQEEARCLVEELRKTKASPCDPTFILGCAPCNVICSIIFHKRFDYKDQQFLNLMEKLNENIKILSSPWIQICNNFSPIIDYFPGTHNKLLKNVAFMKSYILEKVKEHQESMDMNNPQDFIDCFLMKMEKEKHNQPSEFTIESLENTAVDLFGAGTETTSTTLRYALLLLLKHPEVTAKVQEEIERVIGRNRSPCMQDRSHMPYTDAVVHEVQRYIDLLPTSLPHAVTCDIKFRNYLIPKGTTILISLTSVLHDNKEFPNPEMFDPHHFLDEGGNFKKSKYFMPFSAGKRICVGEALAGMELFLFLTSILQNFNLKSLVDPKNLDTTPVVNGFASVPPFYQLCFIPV
Cytochrome P450 2C19, sequence (P33261 whole entry): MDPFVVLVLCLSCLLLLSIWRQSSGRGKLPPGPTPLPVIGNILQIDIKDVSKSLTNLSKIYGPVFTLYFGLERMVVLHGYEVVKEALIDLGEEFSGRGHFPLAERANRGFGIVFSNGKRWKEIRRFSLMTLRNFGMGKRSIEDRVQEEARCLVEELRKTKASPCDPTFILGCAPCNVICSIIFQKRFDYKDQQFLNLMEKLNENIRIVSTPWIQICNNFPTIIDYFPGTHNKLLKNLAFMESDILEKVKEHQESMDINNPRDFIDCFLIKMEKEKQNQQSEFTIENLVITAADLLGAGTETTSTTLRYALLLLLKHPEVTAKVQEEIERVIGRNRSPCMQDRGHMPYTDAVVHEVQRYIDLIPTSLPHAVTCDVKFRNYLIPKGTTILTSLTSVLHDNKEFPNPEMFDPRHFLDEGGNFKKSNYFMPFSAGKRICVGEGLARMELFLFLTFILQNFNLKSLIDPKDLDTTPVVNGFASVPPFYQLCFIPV
Cytochrome P450 2D6, sequence (P10635 whole entry): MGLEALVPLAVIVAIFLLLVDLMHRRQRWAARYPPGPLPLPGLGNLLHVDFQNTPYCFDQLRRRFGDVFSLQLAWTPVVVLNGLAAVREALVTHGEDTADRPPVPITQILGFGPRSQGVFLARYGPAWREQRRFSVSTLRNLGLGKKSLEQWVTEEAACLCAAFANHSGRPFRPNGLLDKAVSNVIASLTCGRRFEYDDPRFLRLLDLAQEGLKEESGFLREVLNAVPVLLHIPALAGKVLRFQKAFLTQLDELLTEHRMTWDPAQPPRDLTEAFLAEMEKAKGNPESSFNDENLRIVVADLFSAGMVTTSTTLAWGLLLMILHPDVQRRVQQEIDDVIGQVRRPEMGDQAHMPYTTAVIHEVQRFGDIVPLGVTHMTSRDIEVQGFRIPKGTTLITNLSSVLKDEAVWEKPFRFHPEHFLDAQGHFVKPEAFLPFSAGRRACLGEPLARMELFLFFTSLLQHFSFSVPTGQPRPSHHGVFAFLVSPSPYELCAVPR
Sphingosine 1-phosphate receptor 3, sequence (Q99500 whole entry): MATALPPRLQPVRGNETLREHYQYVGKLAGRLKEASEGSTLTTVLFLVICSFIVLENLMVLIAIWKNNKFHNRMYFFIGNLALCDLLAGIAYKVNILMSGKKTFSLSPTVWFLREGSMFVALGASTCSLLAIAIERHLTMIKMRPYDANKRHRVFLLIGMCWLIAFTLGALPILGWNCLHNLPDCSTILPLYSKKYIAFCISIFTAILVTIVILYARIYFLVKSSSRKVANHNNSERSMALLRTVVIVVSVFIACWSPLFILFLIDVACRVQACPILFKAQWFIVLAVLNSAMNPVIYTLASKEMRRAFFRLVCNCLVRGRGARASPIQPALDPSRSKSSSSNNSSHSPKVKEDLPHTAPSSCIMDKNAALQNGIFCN

- Ratio (Plasma): 47
- pEC50 [3]: 9.15
- pEC50 [4]: 5.54
- concentration at 4 h [5]: 2510 nM
- concentration at 24 h [7]: 54 nM
- fraction unbound [11]: 0.005
- fraction unbound [12]: 0.006
- fraction unbound [13]: 0.024
- fraction unbound [14]: 0.274
- fraction unbound [15]: 0.065
- inhibition (Homo sapiens [18]): < 5%
- inhibition (Homo sapiens [19]): 12%
- pIC50 (Cytochrome P450 1A2): < 4.40
- pIC50 (Cytochrome P450 2B6): < 4.40
- pIC50 (Cytochrome P450 2C8): < 4.40
- pIC50 (Cytochrome P450 2C9): < 4.40
- pIC50 (Cytochrome P450 2C19): < 4.40
- pIC50 (Cytochrome P450 2D6): < 4.40
- pIC50 (Cytochrome P450 3A4): < 4.40
SMILES: O=C(O)C1CN(Cc2ccc(-c3noc(-c4onc(-c5ccccn5)c4C(F)(F)F)n3)cc2)C1
- Ratio EC50 [1]: 4100
- inhibition in vivo at 1 mg/kg (Rattus norvegicus [2]): 85%
- inhibition in vivo at 1 mg/kg (Rattus norvegicus [6]): 80%
- inhibition in vivo at 0.3 mg/kg (Rattus norvegicus [8]): 50%
- Ratio EC50 (CHO [9]): 3.2
- Ratio EC50 (CHO [10]): 3.2
- Activity (Salmonella typhimurium): Non-toxic
- inhibition at 10 µM (hERG (KCNH2) [16]): 13%
- inhibition at 30 µM (hERG (KCNH2) [17]): 34%
